“Also recorded” adds a separate entry of the source.
Legend:
[1] = tested on: human peripheral blood lymphocytes; experiment: In vitro human lymphocyte; type: cell-based; conditions: EDI048: near cytotoxic concentrations
Outline: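 Lymphocytes came from pooled blood of two donors. The assay was run under GLP and OECD guidelines, and micronuclei were scored on slides by fluorescence microscopy.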

[2] = Liver microsomes metabolic stability; type: in vitro ADME; conditions: human
Outline: (§1)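 Test compound was incubated with liver microsomes or hepatocytes of each species, and parent depletion was quantified by LC-MS/MS. From this, in vitro half-life and intrinsic clearance were derived, along with predicted metabolic clearance and hepatic extraction ratio.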

CYP3A4 / 1A2 / 2B6 = CYP3A4 / 1A2 / 2B6 hepatocyte induction assay; type: in vitro ADME
PAMPA = type: in vitro ADME
hNav1.5 = hNav1.5 (Homo sapiens, UniProt Q14524); experiment: Patch clamp Nav1.5 Quattro; type: cell-based
Chain of hNav1.5 (Q14524 whole entry): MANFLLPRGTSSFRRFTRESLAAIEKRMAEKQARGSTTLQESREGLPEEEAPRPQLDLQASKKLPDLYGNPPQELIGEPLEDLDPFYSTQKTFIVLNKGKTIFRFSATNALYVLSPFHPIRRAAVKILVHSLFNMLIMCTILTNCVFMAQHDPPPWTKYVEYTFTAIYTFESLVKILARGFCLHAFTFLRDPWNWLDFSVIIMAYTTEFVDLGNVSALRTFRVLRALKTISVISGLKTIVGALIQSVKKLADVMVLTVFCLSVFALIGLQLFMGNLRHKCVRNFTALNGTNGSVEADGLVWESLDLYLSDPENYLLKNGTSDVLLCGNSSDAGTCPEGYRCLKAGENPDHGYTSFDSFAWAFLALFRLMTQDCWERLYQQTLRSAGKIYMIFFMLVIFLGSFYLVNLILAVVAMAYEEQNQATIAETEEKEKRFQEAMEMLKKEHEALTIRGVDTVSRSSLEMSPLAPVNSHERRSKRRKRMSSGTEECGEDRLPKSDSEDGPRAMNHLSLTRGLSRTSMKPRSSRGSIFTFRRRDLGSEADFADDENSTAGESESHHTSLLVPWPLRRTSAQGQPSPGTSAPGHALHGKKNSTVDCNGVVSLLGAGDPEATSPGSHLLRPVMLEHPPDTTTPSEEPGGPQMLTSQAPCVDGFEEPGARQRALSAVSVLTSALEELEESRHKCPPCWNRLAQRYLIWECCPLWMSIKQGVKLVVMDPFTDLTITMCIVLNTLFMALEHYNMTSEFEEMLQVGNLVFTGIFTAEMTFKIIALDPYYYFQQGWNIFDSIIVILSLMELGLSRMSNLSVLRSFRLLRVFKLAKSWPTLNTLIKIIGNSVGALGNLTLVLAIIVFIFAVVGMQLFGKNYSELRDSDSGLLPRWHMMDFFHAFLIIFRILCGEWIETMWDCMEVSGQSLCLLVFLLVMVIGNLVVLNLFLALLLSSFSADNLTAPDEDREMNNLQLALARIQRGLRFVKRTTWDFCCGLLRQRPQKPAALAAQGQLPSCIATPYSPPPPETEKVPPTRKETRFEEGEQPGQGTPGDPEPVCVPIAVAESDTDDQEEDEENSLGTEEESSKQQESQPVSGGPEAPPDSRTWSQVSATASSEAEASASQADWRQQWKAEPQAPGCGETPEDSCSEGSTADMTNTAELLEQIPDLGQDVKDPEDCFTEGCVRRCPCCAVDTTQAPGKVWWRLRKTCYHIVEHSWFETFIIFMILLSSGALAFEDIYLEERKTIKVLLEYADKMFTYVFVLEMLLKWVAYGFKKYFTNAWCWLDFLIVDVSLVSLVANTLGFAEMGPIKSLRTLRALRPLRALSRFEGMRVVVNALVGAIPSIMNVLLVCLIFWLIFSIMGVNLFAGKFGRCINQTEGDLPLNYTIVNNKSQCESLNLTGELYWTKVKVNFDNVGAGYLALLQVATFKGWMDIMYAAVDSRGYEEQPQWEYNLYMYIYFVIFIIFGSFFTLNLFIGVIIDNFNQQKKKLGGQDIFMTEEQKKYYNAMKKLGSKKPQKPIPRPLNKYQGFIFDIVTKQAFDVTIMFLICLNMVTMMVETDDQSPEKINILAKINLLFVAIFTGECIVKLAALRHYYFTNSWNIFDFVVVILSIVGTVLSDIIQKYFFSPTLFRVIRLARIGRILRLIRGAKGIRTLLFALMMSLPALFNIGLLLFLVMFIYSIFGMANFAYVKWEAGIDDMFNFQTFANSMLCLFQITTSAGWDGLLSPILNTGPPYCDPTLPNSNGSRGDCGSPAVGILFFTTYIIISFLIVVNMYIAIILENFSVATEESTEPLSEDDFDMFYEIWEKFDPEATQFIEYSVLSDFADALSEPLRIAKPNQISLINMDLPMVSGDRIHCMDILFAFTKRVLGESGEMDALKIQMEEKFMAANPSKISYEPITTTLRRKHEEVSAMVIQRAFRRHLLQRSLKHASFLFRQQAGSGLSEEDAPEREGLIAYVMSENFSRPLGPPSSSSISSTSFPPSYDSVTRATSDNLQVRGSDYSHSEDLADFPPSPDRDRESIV
Outline: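 Each channel was stably expressed in HEK293 cells and tested by patch clamp with a 7-point concentration-response.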

C. parvum [3] = experiment: Cytopathic effect; type: cell-based, Cryptosporidium parvum; conditions: for EC50: read-out: Cp CPE EC50, C. parvum, HCT-8, 48 h
Outline: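 HCT-8 cells were grown at 37 °C, 5% CO2 in RPMI-1640 with 10% heat-inactivated FBS. Oocysts were excysted in 10 mM HCl/HBSS for 10 min at 37 °C, then in 2 mM sodium taurocholate in L-15/UltraCULTURE medium for 5 min. Infected cells were seeded onto pre-spotted compound (10-point, 3-fold dilution; DMSO and reference-inhibitor controls) and incubated 48 h. Cells were then lysed for a viability read-out, and concentration-response curves were fitted.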

CYP2C9 = CYP2C9 (Homo sapiens, UniProt P11712); experiment: CYP450 reversible inhibition; type: in vitro ADME
Chain of CYP2C9 (P11712 whole entry): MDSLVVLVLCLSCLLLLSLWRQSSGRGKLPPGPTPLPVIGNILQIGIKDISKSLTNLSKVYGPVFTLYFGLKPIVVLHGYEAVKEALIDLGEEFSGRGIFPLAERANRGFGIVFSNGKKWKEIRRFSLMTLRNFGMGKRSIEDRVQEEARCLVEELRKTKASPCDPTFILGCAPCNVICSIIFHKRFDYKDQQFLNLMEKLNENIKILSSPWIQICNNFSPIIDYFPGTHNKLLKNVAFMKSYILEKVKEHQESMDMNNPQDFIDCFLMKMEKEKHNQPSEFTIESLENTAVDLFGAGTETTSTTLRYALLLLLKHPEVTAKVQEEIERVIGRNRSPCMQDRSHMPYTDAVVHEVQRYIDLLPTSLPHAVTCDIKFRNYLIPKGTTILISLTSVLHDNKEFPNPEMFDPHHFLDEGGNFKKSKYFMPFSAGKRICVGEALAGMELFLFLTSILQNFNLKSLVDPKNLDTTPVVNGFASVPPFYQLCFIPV

P-glycoprotein (MDR1) = experiment: MDCK MDR1 permeability and efflux; type: in vitro ADME; conditions: dog
Plasma stability = type: in vitro ADME; conditions: human
Outline: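 Test compound was added to plasma and incubated at 37 °C in a shaking water bath, with samples taken at sequential timepoints. Samples were quenched with ice-cold acetonitrile and analysed by LC-MS/MS, and half-life was calculated from the depletion rate.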

CpPI(4)K = target: T1, CpPI(4)K (Cryptosporidium parvum, UniProt Q5CVD3); experiment: PI; type: biochemical, C. parvum; conditions: CpPI(4)K IC50, 3 μM ATP
T1 sequence (Q5CVD3 1-1114): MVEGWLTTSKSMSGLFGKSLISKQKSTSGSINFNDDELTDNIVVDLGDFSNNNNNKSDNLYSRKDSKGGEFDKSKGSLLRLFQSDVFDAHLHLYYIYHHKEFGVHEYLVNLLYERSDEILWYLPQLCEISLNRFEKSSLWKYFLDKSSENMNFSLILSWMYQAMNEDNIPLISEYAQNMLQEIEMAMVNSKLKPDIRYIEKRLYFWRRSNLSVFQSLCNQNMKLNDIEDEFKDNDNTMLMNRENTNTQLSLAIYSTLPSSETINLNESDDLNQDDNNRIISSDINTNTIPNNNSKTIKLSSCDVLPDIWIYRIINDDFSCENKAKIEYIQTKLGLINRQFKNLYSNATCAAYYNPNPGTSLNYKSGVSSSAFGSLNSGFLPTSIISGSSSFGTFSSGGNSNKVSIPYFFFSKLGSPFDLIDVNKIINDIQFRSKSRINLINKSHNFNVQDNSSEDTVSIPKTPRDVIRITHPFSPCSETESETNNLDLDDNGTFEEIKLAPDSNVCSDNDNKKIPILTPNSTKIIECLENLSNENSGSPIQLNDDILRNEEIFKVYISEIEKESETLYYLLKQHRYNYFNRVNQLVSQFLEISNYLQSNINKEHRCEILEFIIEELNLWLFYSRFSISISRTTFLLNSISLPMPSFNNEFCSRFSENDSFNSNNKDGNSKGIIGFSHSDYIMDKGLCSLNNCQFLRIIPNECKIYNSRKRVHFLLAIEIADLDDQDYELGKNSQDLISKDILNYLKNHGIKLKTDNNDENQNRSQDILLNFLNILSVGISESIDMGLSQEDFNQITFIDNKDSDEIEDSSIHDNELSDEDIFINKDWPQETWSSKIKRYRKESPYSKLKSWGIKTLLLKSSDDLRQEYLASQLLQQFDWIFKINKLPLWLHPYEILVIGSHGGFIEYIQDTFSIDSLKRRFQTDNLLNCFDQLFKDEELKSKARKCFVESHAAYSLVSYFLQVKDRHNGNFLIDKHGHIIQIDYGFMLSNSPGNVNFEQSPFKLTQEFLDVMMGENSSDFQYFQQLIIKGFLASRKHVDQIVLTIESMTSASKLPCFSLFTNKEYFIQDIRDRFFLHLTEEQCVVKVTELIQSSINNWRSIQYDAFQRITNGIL
Outline: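 Enzyme was pre-incubated with compound for 5 min at room temperature. The reaction was started with substrate mix at twice final strength (PI, ATP, Tris-HCl pH 7.5, DTT, 0.05% Triton X-100, MnCl2) and run 50 min at room temperature. ADP was measured by ADP-Glo luminescence. IC50s came from in-plate duplicate 10-point 3-fold dilutions, with DMSO and reference-inhibitor controls. The C. parvum enzymes (wild type and mutants) were full-length proteins expressed from baculovirus in Sf21 cells.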

[4] = Liver microsomes metabolic stability; type: in vitro ADME; conditions: mouse
Outline: as §1

CYP3A4 = CYP3A4 (Homo sapiens, UniProt P08684); experiment: CYP450 reversible inhibition; type: in vitro ADME
Chain of CYP3A4 (P08684 whole entry): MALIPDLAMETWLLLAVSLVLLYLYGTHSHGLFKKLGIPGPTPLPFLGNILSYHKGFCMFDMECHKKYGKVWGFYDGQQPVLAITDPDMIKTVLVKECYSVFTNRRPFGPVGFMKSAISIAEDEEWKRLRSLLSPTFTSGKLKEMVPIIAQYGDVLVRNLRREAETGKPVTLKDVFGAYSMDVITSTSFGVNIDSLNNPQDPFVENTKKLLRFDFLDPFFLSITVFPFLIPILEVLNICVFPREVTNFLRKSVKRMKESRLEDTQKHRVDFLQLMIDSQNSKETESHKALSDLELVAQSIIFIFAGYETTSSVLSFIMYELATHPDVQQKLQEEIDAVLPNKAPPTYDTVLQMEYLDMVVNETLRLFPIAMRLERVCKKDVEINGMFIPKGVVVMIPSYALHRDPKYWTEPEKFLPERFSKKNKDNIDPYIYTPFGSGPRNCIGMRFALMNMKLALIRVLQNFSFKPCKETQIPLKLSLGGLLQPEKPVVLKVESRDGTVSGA

[5] = Systemic exposure in the mouse efficacy studies; type: in vivo
C. parvum [6] = experiment: Host cell invasion assay; type: cell-based, Cryptosporidium parvum; conditions: HCT-8, 3 h; EDI048 and KDU731 20 µM, wiskostatin 11.3 µM
Outline: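 HCT-8 monolayers were 95–100% confluent. Compounds were added at twice the final concentration 1 h before infection with 50,000 primed oocysts per well. Plates were kept 3 h at 37 °C, 5% CO2, then washed with PBS-0.1% Tween 20, fixed in 4% PFA for 15 min at room temperature, permeabilized with 0.25% Triton X-100 and blocked in 4% BSA. Vacuoles were stained with fluorescein-VVL and nuclei with Hoechst, then imaged.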

[7] = Liver microsomes metabolic stability; type: in vitro ADME; conditions: dog
Outline: as §1

Compound: CNC(=O)c1ccc(-c2cnn3ccc(C(=O)N(C)c4ccc(Cl)c(C(=O)OC)c4)cc23)cc1 [EDI048, methyl 2-chloro-5-(N-methyl-3-(4-(methylcarbamoyl)phenyl)pyrazolo[1,5-a]pyridine-5-carboxamido)benzoate]
- In vitro Human lymphocyte MN induction [1]: Positive^d
- Microsomal ER [2]: 92%
- microsomal CLint ([2]; liver microsomes): 222 µL/min/mg
- CYP3A4 / 1A2 / 2B6 hepatocyte induction assay (CYP3A4 / 1A2 / 2B6): Non-inducer
- PAMPA (% calc fraction absorbed) (PAMPA): 97%
- IC50 (hNav1.5): > 50000 nM
- EC50 (C. parvum [3]): 50 nM
- IC50 (CYP2C9): 2510 nM
- Papp A→B (P-glycoprotein (MDR1); MDCK-MDR1): 7.92 ×10⁻⁶ cm/s
- efflux ratio (P-glycoprotein (MDR1); MDCK-MDR1): 1.62
- Papp B→A (P-glycoprotein (MDR1); MDCK-MDR1, Permeability B–A, MDCK MDR1, basolateral to apical): 12.9 ×10⁻⁶ cm/s
- Plasma T1/2 (Plasma stability): > 2 h
- half-life (Plasma stability; Plasma T1/2, human plasma): > 4 h
- IC50 (CpPI(4)K): 4 ± 2 nM
- Microsomal ER [4]: 93%
- microsomal CLint ([4]; liver microsomes): > 700 µL/min/mg
- IC50 (CYP3A4): 10500 nM
- systemic exposure ([5]; mouse, oral 1 and 3 mg kg^−1): no detectable EDI048 systemic exposure
- sporozoite invasion (C. parvum [6]): inactive; also recorded: does not affect sporozoite invasion
- Microsomal ER [7]: 94%
- microsomal CLint ([7]; liver microsomes): 271 µL/min/mg

Compound: CN(C(=O)c1ccn2ncc(-c3ccc(C(N)=O)cc3)c2c1)c1ccc(C#N)cn1 [KDU731, 3–(4-carbamoylphenyl)-N-(5-cyanopyridin-2-yl)-N-methylpyrazolo [1,5-a]pyridine-5-carboxamide, reference compound]
- In vitro Human lymphocyte MN induction [1]: induce micronuclei; also recorded: Positive
- Microsomal ER [2]: 39%
- microsomal CLint [2]: 13 µL/min/mg
- CYP3A4 / 1A2 / 2B6 hepatocyte induction assay (CYP3A4 / 1A2 / 2B6): Non-inducer
- PAMPA (% calc fraction absorbed) (PAMPA): 34.7%
- IC50 (hNav1.5): > 50000 nM
- EC90 (C. parvum [3]; Cryptosporidium parvum, HCT-8, read-out: approximate C. parvum CPE assay EC90): ~500 nM
- EC50 (C. parvum [3]): 100 nM
- IC50 (CYP2C9): > 4800 nM
- Papp A→B (P-glycoprotein (MDR1); MDCK-MDR1): 1.95 ×10⁻⁶ cm/s
- Papp B→A (P-glycoprotein (MDR1); MDCK-MDR1): 15.5 ×10⁻⁶ cm/s
- efflux ratio (P-glycoprotein (MDR1); MDCK-MDR1): 7.93
- half-life (Plasma stability): > 2 h
- IC50 (CpPI(4)K): 17 ± 8 nM
- Microsomal ER [4]: 48%
- microsomal CLint [4]: 50 µL/min/mg
- IC50 (CYP3A4): > 50000 nM
- AUC (time 0 to last timepoint) ([5]; mouse efficacy study, 10 mg kg^−1 oral): 2,982 nM h
- sporozoite invasion (C. parvum [6]): inactive
- Microsomal ER [7]: 67%
- microsomal CLint [7]: 36 µL/min/mg

Reference: publication PMC11522000 (Nature Microbiology, 2024)
